From ChEMBL document CHEMBL1147708 (Bioorg Med Chem Lett, 2006) come the findings set out here.

SMILES strings stand for the structures. pIC50: −log10 of the molar value.

Among the targets are Cytochrome P450 3A4 (Homo sapiens, UniProt P08684); Cytochrome P450 2C9 (Homo sapiens, UniProt P11712); Cytochrome P450 2D6 (Homo sapiens, UniProt P10635).
A further data set deals with T1, Cytochrome P450 26A1 (Homo sapiens, UniProt O43174).
T1 sequence (O43174 whole entry): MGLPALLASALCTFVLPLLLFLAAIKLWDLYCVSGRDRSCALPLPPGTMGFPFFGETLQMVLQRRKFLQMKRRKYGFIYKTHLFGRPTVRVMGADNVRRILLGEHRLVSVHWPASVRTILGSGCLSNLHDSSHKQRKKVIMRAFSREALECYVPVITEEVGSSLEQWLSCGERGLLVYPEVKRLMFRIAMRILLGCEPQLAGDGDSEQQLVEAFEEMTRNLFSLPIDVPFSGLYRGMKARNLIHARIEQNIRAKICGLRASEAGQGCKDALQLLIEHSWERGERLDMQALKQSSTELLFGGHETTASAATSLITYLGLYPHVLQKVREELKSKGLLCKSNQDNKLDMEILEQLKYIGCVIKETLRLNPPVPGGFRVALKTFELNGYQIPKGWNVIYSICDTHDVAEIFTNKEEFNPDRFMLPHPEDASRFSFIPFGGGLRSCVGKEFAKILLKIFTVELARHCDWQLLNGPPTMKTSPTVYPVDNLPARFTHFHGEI
Nature of the data set: Inhibition of CYP26 expressed in human T47D cell line.

Another data set has as its system T47D. Kind of data set: Activity against human T47D cell line. The data set is classed as functional.
Data set [1] can be described thus: in vivo. The following applies: CD1, mouse, po, 5 mg/kg.
Data set [2] in a line: in vivo. The conditions noted are these: CD1, mouse, iv, 1 mg/kg.
In the next data set the target is T2, Cytochrome P450 1A2 (Homo sapiens, UniProt P05177).
T2 sequence (P05177 whole entry): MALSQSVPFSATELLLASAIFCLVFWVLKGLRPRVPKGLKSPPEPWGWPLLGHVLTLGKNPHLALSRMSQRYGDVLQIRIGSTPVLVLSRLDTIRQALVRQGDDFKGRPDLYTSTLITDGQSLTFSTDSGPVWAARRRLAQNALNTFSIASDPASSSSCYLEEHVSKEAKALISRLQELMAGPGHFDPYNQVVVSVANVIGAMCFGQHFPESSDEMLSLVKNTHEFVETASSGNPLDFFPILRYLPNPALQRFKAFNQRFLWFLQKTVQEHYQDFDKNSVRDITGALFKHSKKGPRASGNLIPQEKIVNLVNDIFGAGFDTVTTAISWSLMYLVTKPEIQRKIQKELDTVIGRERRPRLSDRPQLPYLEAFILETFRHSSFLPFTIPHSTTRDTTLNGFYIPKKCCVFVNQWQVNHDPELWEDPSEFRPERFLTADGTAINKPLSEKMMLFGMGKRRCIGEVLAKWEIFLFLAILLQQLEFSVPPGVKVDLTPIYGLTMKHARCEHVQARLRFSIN

Data set [3] is described as follows: Bioavailability in CD1 mouse. The conditions noted are these: in vivo.
Data set [4] is filed under the species Mus musculus. The following applies: in vivo, po, 5 mg/kg.
Data set [5] deals with Mus musculus. Kind of data set: AUC(0-tz) in CD1 mouse at 5 mg/kg, po co-administered with 3-[6-(2-dimethylamino- 1-imidazol-1-yl-butyl)-naphthalen-2-yloxy]- 2,2-dimethyl-propionic acid at 10 mg/kg, po. The data set is classed as ADME, organism-based, Plasma. The conditions noted are these: in vivo. The method in brief:
(§1)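 Female CD-1 mice, about six weeks old, got atRA at 5 mg/kg by gavage (0.5 mg/mL in 1.5% v/v DMSO/safflower oil, 10 mL/kg). This was given immediately before the inhibitor at 10 mg/kg orally in water for injection. Three mice per timepoint gave cardiac EDTA blood. Plasma was acetonitrile-precipitated, and atRA was read by HPLC-UV against blank mouse plasma standards. AUC came from noncompartmental analysis of median values.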

The nature of data set [6]: Plasma concentration in CD1 mouse at 5 mg/kg, po after 2 hrs. The data set is classed as ADME, organism-based. The arrangement: dose 5 mg/kg, route oral. In outline: (§2)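 Female CD-1 mice, about six weeks old, got atRA by oral gavage at 10 mL/kg (5 mg/kg), from a 0.5 mg/mL solution in 1.5% v/v DMSO in safflower oil. Three mice per timepoint gave terminal cardiac blood in EDTA.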

Data set [7] in a line: Plasma concentration in CD1 mouse at 5 mg/kg, po after 2 hrs co-administered with 3-[6-(2-dimethylamino- 1-imidazol-1-yl-butyl)-naphthalen-2-yloxy]- 2,2-dimethyl-propionic acid at 10 mg/kg, po. The data set is classed as ADME, organism-based. In outline: as §1
The subject of data set [8] is Mus musculus. Nature of the data set: AUC(0-tz) in CD1 mouse at 5 mg/kg, po. The data set is classed as ADME, organism-based, Plasma. Set-up: dose 5 mg/kg, route oral. The conditions noted are these: in vivo. The method in brief:
as §2

A short description of data set [9]: Plasma concentration in CD1 mouse at 5 mg/kg, po after 8 hrs. It counts as ADME, organism-based. Set-up: dose 5 mg/kg, route oral. The method in brief:
as §2

A short description of data set [10]: Plasma concentration in CD1 mouse at 5 mg/kg, po after 2 hrs co-administered with 3-[6-(2-dimethylamino- 1-imidazol-1-yl-propyl)-naphthalen-2-yloxy]- 2,2-dimethyl-propionic acid at 10 mg/kg, po. It counts as ADME, organism-based. The method in brief:
as §1

Data set [11] can be described thus: Plasma concentration in CD1 mouse at 5 mg/kg, po after 8 hrs co-administered with 3-[6-(2-dimethylamino- 1-imidazol-1-yl-butyl)-naphthalen-2-yloxy]- 2,2-dimethyl-propionic acid at 10 mg/kg, po. It counts as ADME, organism-based. The method in brief: as §1
Data set [12] is described as follows: Plasma concentration in CD1 mouse at 5 mg/kg, po after 8 hrs co-administered with 3-[6-(2-dimethylamino- 1-imidazol-1-yl-propyl)-naphthalen-2-yloxy]- 2,2-dimethyl-propionic acid at 10 mg/kg, po. It counts as ADME, organism-based. In outline: as §1
Data set [13] relates to Mus musculus. Kind of data set: AUC(0-tz) in CD1 mouse at 5 mg/kg, po co-administered with 3-[6-(2-dimethylamino- 1-imidazol-1-yl-propyl)-naphthalen-2-yloxy]- 2,2-dimethyl-propionic acid at 10 mg/kg, po. It counts as ADME, organism-based, Plasma. The following applies: in vivo. In outline: as §1

Chain of Cytochrome P450 2D6 (P10635 whole entry): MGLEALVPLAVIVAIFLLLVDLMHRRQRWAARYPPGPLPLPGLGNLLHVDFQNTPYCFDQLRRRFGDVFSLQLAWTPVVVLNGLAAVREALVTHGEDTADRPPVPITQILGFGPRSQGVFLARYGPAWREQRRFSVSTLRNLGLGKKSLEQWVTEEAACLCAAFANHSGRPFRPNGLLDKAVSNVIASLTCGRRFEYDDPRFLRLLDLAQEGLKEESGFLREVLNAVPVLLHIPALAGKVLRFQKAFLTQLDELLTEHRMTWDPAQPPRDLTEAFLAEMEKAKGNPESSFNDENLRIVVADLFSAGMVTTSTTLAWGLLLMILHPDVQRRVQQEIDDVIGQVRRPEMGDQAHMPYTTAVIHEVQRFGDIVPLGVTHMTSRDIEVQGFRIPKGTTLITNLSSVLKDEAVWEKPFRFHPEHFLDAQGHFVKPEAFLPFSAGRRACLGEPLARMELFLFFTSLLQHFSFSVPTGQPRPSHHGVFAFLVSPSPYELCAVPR
Chain of Cytochrome P450 3A4 (P08684 whole entry): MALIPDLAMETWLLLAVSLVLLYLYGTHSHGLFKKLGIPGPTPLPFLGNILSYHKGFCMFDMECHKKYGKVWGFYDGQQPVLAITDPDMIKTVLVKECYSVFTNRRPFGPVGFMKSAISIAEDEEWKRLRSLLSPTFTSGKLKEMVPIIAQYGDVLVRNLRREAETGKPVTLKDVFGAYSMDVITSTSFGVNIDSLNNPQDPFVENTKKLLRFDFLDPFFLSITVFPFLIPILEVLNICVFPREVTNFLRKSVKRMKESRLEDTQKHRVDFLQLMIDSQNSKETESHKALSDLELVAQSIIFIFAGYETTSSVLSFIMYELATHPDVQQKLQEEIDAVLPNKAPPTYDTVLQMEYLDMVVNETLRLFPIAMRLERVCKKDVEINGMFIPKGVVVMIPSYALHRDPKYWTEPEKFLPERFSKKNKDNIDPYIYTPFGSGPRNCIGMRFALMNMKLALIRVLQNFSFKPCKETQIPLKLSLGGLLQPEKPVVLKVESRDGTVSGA
Chain of Cytochrome P450 2C9 (P11712 whole entry): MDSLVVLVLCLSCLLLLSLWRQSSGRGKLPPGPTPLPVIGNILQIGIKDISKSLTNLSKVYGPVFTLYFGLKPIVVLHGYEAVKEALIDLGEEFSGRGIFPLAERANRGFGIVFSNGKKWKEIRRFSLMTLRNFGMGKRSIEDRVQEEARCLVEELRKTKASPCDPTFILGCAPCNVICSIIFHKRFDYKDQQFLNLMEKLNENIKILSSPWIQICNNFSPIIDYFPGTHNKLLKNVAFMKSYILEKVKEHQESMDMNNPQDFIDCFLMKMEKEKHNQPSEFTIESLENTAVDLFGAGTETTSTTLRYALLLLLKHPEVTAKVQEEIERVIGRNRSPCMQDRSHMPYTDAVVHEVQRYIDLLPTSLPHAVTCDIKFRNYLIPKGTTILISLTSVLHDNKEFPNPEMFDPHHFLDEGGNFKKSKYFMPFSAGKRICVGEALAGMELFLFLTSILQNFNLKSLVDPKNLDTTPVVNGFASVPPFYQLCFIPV

Usually pIC50 stands for −log10 of the IC50, conventionally taken in molar units. For `CN(C)C[C@@H](c1ccc2cc(OCC(C)(C)C(=O)O)ccc2c1)n1ccnc1`, the pIC50 against Cytochrome P450 26A1 is 6.39.
In turn, `CCCCN(C)[C@H](C)[C@@H](c1ccc2cc(OCC(C)(C)C(=O)O)ccc2c1)n1ccnc1` gave a pIC50 against Cytochrome P450 26A1 of 7.22.
As for `CCN(CC)[C@H](C)[C@@H](c1ccc2cc(OCC3(C(=O)O)CCCC3)ccc2c1)n1ccnc1`, the pIC50 at Cytochrome P450 3A4 was 6.00; at Cytochrome P450 26A1, 8.85.
As for `C[C@H]([C@@H](c1ccc2cc(OCC3(C(=O)O)CC3)ccc2c1)n1ccnc1)N(C)C`, the pIC50 was 5.12 on Cytochrome P450 3A4 and 7.46 on Cytochrome P450 26A1.
On to `CC(C)N(C)[C@H](C)[C@@H](c1ccc2cc(OCC3(C(=O)O)CCCC3)ccc2c1)n1ccnc1`, for which the pIC50 against Cytochrome P450 3A4 was 6.10; at Cytochrome P450 26A1, 8.80.
The like results for `C[C@H]([C@@H](c1ccc2cc(OCC3(C(=O)O)CCC3)ccc2c1)n1ccnc1)N(C)C` were, in that order, 5.15 and 7.40.
Take `C[C@H]([C@@H](c1ccc2cc(OCC(C)(C)C(=O)O)ccc2c1)n1ccnc1)N(C)C1CCCCC1`: at Cytochrome P450 26A1, the pIC50 was 6.90.
Take `CC(C)N(C)[C@H](C)[C@@H](c1ccc2cc(OCC(C)(C)C(=O)O)ccc2c1)n1ccnc1`: the pIC50 on Cytochrome P450 26A1 was 8.52.
As a reminder, the Cmax is the highest concentration seen after dosing. The term half-life denotes the time in which the quantity being followed falls by half. Low readings indicate fast loss, high ones slow loss. Broadly, the bioavailability is the share of a dose that reaches the circulation, judged against a reference dose that is usually intravenous. A lower bioavailability goes with poor availability. As usually defined, the AUC is the area under the concentration-time curve, a measure of exposure. Regarding `C[C@H]([C@@H](c1ccc2cc(OCC3(C(=O)O)CCCCC3)ccc2c1)n1ccnc1)N(C)C`, the Activity in the data set with T47D was below 100 nM. Moreover, the pIC50 against Cytochrome P450 2C9 was below 5.30; at Cytochrome P450 2D6, below 5.30; against Cytochrome P450 3A4, 5.10; against Cytochrome P450 1A2, below 5.30; on Cytochrome P450 26A1, 7.95. The compound also gave a Cmax in the data set “in vivo [1]” of 23 µM. Further, the half-life in “in vivo [2]” was 2.46 h. This compound returned a bioavailability in data set [3] of 99%. Besides, in the data set listed under Mus musculus [4], the AUC is 17500 ng·h/mL.
As to `CCN(C)[C@H](C)[C@@H](c1ccc2cc(OCC3(C(=O)O)CCCC3)ccc2c1)n1ccnc1`, the Activity with T47D is below 100 nM. For the same compound, the pIC50 is below 5.30 at Cytochrome P450 2C9; below 5.30 at Cytochrome P450 2D6; 5.64 at Cytochrome P450 3A4; below 5.30 at Cytochrome P450 1A2; 8.38 at Cytochrome P450 26A1. The compound further gave a Cmax in the data set “in vivo [1]” of 13 µM. The same compound showed a half-life in the data set “in vivo [2]” of 7.1 h. The bioavailability in [3] came out at 99%. The compound further registered an area under the curve (AUC) in the data set listed under Mus musculus [4] of 18900 ng·h/mL.
Consider `C[C@H]([C@@H](c1ccc2cc(OCC(C)(C)C(=O)O)ccc2c1)n1ccnc1)N(C)C`, for which the Activity with T47D is given as 125 nM.
Compound `CCN(CC)[C@H](C)[C@@H](c1ccc2cc(OCC(C)(C)C(=O)O)ccc2c1)n1ccnc1` had a negative-log IC50 (pIC50) against Cytochrome P450 26A1 of 8.30.
Regarding `C[C@H]([C@@H](c1ccc2cc(OCC(C)(C)C(=O)O)ccc2c1)n1ccnc1)N1CCOCC1`, the values for the pIC50 on Cytochrome P450 3A4 and at Cytochrome P450 26A1 were 5.67 and 7.47, respectively.
`CC[C@H]([C@@H](c1ccc2cc(OCC(C)(C)C(=O)O)ccc2c1)n1ccnc1)N(C)C` showed an Activity in the data set with T47D below 5 nM. For the same compound, the negative logarithm of the IC50 (pIC50) was below 5.30 against Cytochrome P450 2C9, below 5.30 on Cytochrome P450 2D6, below 5.30 on Cytochrome P450 1A2 and 8.89 at Cytochrome P450 26A1. The Cmax in the data set “in vivo [1]” is 6.7 µM. Also, the half-life in the data set “in vivo [2]” is 2.76 h. Besides, in [3], the bioavailability was 73%. Further, the AUC in the data set listed under Mus musculus [4] was determined as 5430 ng·h/mL.
Take `C[C@H]([C@@H](c1ccc2cc(OCC(C)(C)C(=O)O)ccc2c1)n1ccnc1)N1CCCC1`: the pIC50 against Cytochrome P450 26A1 is 6.23.
For the compound `CCN(C)[C@H](C)[C@@H](c1ccc2cc(OCC(C)(C)C(=O)O)ccc2c1)n1ccnc1`, the pIC50 on Cytochrome P450 26A1 was 8.05. This pIC50 lies 1.82 log units higher than the previous one.
In the data set with T47D, `C[C@H]([C@@H](c1ccc2cc(OCC3(C(=O)O)CCCC3)ccc2c1)n1ccnc1)N(C)C` yielded an Activity below 100 nM. The pIC50 on Cytochrome P450 2C9 is below 5.30; on Cytochrome P450 2D6, below 5.30; against Cytochrome P450 3A4 it was 5.09; at Cytochrome P450 1A2 it was below 5.30; on Cytochrome P450 26A1 it was 8.14. Further, the Cmax in “in vivo [1]” worked out at 5.5 µM. Moreover, the half-life in “in vivo [2]” is 2.49 h. The same compound returned a bioavailability in data set [3] of 77%. Further, the AUC in the data set listed under Mus musculus [4] amounted to 5800 ng·h/mL.
For the compound `CCC(CC)(COc1ccc2cc([C@H]([C@@H](C)N(C)C)n3ccnc3)ccc2c1)C(=O)O`, at Cytochrome P450 26A1, the negative-log IC50 (pIC50) is 7.43.
Regarding `C[C@H]([C@@H](c1ccc2cc(OCC3(C(=O)O)CCOCC3)ccc2c1)n1ccnc1)N(C)C`, the negative logarithm of the IC50 (pIC50) is below 4.70 against Cytochrome P450 3A4 and 7.33 on Cytochrome P450 26A1.
As to `CN(C)C(C)(C)[C@@H](c1ccc2cc(OCC(C)(C)C(=O)O)ccc2c1)n1ccnc1`, on Cytochrome P450 26A1, the pIC50 is 7.59.
Turning to `CC1=C(/C=C/C(C)=C/C=C/C(C)=C/C(=O)O)C(C)(C)CCC1` [TRETINOIN], the results for the AUC in the data set on Mus musculus [5], with Mus musculus [8] and with Mus musculus [13] were 9900 ng·h/mL, 1690 ng·h/mL and 6470 ng·h/mL, respectively. The concentration at 2 h is 5.24 µM in data set [6], 7.72 µM in [7] and 6.66 µM in [10]. Also, the concentration at 8 h in data set [9] was below 0.01 µM; in data set [11], 2.73 µM; in data set [12], 0.04 µM.
